Experiment [1] concerns the target T1, Methylcytosine dioxygenase TET3 (Homo sapiens, UniProt O43151). As to the kind of experiment: Inhibition of recombinant human TET3 catalytic domain (E824 to I1795 residues) expressed in baculovirus infected Sf9 cells using 5-methylcytosine as substrate preincubated for 10 mins followed by substrate and DNA-cofactor addition measured after 10 mins by Alphascreen assay. As to conditions: read-out: pIC50 (converted).

The target in experiment [2] is T1, Methylcytosine dioxygenase TET3. As to the kind of experiment: Inhibition of recombinant human TET3 catalytic domain (E824 to I1795 residues) expressed in baculovirus infected Sf9 cells using 5-methylcytosine as substrate assessed as change in pIC50 preincubated for 10 mins followed by substrate and DNA-cofactor addition measured after 10 mins by Alphascreen assay. As to conditions: time 20.0 min. For orientation: Alpha assays give light when donor and acceptor beads are brought close together.

Experiment [3] addresses T2, Methylcytosine dioxygenase TET1 (Homo sapiens, UniProt Q8NFU7). As to the kind of experiment: Inhibition of N-terminal 3xFlag-tagged recombinant human TET1 catalytic domain (E1418 to V2136 residues) expressed in baculovirus infected Sf9 cells using 5-methylcytosine as substrate preincubated for 10 mins followed by substrate and DNA-cofactor addition measured after 30 mins by Alphascreen assay. As to conditions: read-out: pIC50 (converted). The gist of the method:
(§1)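 TET1 catalytic domain (E1418–V2136, Sf9 baculovirus) at 2 nM was preincubated 10 min with inhibitor (1% DMSO) in HEPES 50 mM pH 7.3, 150 mM NaCl, 0.1% BSA, 0.01% Tween-20. Reaction was started with ascorbate 200 µM, Fe(II) 20 µM, 2OG 20 µM and 5mC ssDNA 10 nM, run 30 min, then EDTA-quenched. Anti-5hmC antibody with AlphaScreen beads, 45–60 min, luminescence read. Three independent replicates.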

Experiment [4] has as its target T3, Methylcytosine dioxygenase TET2 (Homo sapiens, UniProt Q6N021). As to the kind of experiment: Inhibition of N-terminal His-tagged recombinant human TET2 catalytic domain LCIdel mutant (D1129 to G1936 residues with Y1481 to N1843 replaced by 3 x GGGGS linker) expressed in Escherichia coli BL21 (DE3) using 5-methylcytosine as substrate preincubated for 10 mins followed by substrate and DNA-cofactor addition measured after 10 mins by Alphascreen assay.

Experiment [5] addresses T2, Methylcytosine dioxygenase TET1. As to the kind of experiment: Inhibition of N-terminal 3xFlag-tagged recombinant human TET1 catalytic domain (E1418 to V2136 residues) expressed in baculovirus infected Sf9 cells using 5-methylcytosine as substrate assessed as change in pIC50 preincubated for 10 mins followed by substrate and DNA-cofactor addition measured after 30 mins by Alphascreen assay. As to conditions: time 40.0 min. The gist of the method:
as §1

Experiment [6] deals with Methylcytosine dioxygenase TET2 (Homo sapiens), Q6N021 [UNDEFINED MUTATION]. As to conditions: time 20.0 min.
Experiment [7] has as its target T3, Methylcytosine dioxygenase TET2. As to the kind of experiment: Inhibition of N-terminal His-tagged recombinant human TET2 catalytic domain LCIdel mutant (D1129 to G1936 residues with Y1481 to N1843 replaced by 3 x GGGGS linker) expressed in Escherichia coli BL21 (DE3) using 5-methylcytosine as substrate preincubated for 10 mins followed by substrate and DNA-cofactor addition measured after 12 mins by SPE-MS analysis.

In experiment [8] the target is Methylcytosine dioxygenase TET1 (Mus musculus, UniProt Q3URK3). As to the kind of experiment: Inhibition of recombinant mouse TET1 catalytic domain (E1367 to V2039 residues) expressed in baculovirus expression system using 5-methylcytosine as substrate preincubated for 10 mins followed by substrate and DNA-cofactor addition measured after 9 mins by Alphascreen assay. The gist of the method:
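Murine Tet1 catalytic domain (E1367–V2039, High Five baculovirus) at 2 nM was preincubated 10 min with inhibitor (1% DMSO) in HEPES 50 mM pH 7.3, NaCl 150 mM, BSA 0.1%, Tween-20 0.01%. Ascorbate 200 µM, Fe(II) 20 µM, 2OG 20 µM and 5mC ssDNA 10 nM were added; reaction ran 9 min, then EDTA-quenched. AlphaScreen anti-5hmC detection by luminescence.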

Experimental findings from ChEMBL document CHEMBL5523688, “Selective targeting of human TET1 by cyclic peptide inhibitors: Insights from biochemical profiling” (Bioorg Med Chem, 2024) are described below.

T2 sequence (Q8NFU7 whole entry, the tested form may be a part): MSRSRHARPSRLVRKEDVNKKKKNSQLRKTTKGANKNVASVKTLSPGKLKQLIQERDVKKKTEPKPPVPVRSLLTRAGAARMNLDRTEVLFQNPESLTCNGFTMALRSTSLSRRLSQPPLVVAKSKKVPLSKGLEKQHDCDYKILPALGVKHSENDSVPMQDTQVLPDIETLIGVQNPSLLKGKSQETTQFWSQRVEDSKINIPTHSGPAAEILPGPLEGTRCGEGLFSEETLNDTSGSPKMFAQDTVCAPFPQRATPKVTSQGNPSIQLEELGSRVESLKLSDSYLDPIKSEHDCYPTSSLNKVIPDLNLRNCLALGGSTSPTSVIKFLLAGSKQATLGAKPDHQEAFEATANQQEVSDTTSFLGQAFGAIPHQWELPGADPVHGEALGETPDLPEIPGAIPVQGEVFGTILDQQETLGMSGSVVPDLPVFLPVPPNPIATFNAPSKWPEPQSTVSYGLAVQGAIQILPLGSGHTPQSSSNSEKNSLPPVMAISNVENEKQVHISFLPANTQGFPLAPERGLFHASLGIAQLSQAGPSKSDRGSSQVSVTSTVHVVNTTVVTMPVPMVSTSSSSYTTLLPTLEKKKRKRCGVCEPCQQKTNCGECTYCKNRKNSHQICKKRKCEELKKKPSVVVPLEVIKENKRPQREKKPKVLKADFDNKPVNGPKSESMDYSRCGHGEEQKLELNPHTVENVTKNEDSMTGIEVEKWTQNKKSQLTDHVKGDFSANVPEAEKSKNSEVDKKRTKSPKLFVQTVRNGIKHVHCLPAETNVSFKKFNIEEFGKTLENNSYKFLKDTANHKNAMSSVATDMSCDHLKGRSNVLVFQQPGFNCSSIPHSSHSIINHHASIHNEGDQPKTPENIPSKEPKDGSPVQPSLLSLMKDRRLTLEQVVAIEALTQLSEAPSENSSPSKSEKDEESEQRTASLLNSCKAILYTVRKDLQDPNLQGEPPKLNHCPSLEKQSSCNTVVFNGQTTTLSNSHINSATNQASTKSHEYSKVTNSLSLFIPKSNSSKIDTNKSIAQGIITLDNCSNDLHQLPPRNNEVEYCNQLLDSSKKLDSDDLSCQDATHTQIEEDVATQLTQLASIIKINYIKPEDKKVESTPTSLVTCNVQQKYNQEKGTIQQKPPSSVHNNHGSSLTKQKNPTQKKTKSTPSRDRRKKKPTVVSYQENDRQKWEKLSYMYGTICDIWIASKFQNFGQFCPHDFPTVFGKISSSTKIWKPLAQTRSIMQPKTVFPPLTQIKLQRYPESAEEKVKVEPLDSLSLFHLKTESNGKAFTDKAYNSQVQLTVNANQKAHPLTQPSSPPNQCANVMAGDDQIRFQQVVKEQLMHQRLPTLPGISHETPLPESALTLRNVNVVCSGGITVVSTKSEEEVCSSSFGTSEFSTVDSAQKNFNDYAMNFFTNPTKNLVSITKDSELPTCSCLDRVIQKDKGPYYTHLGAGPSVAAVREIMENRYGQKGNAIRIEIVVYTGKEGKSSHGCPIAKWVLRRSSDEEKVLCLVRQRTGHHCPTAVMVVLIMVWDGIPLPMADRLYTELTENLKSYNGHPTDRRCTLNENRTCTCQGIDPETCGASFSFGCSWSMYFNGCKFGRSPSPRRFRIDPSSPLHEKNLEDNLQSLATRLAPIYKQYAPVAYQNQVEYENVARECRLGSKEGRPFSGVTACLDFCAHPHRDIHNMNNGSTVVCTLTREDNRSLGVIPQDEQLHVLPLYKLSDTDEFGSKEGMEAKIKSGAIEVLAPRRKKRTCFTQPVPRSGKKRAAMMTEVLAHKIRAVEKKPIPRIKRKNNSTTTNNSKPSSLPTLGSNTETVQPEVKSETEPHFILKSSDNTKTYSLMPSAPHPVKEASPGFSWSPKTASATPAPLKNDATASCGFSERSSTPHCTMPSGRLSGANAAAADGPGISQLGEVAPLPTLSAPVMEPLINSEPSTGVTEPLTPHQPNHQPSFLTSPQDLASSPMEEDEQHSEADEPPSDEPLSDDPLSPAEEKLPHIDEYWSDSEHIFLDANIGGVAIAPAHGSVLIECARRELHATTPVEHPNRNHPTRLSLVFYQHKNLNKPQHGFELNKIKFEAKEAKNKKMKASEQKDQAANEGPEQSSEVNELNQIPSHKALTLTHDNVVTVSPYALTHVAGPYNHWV

What is called pIC50 is −log10 of the IC50, conventionally taken in molar units. Regarding `CC[C@H](C)[C@@H]1NC(=O)[C@H](CC(C)C)NC(=O)[C@@H](Cc2ccc(O)cc2)NC(=O)CSC[C@@H](C(N)=O)NC(=O)[C@H](C)NC(=O)[C@H](Cc2c[nH]cn2)NC(=O)[C@H](CCC(=O)O)NC(=O)[C@H](Cc2c[nH]c3ccccc23)NC(=O)[C@H](Cc2c[nH]c3ccccc23)NC(=O)[C@H]([C@@H](C)O)NC(=O)[C@H](Cc2ccc(O)cc2)NC(=O)[C@H](Cc2ccc(O)cc2)NC(=O)[C@H](C)NC(=O)[C@H](Cc2ccc(O)cc2)NC1=O`, the IC50 in experiment [1] is 6.31 µM; in experiment [3], 0.417 µM. In addition, the deltapIC50 is -0.08 in experiment [2], -0.1 in experiment [5] and -0.02 in experiment [6]. For the same compound, the pIC50 in experiment [4] was found to be 4.68.
Take `CC(C)C[C@@H]1NC(=O)[C@@H](Cc2ccc(O)cc2)NC(=O)CSC[C@@H](C(N)=O)NC(=O)[C@H](CO)NC(=O)[C@H](Cc2c[nH]cn2)NC(=O)[C@H](CCC(=O)O)NC(=O)[C@H](Cc2c[nH]c3ccccc23)NC(=O)[C@H](Cc2c[nH]c3ccccc23)NC(=O)[C@H]([C@@H](C)O)NC(=O)[C@H](Cc2ccc(O)cc2)NC(=O)[C@H](Cc2ccc(O)cc2)NC(=O)[C@H](C)NC(=O)[C@H](Cc2ccc(O)cc2)NC(=O)[C@H](C)NC1=O`: the results for the IC50 in experiment [1] and in experiment [3] were 13.8 µM and 1.23 µM, respectively. Moreover, the deltapIC50 is -0.42 in experiment [2], -0.57 in experiment [5] and -0.29 in experiment [6]. In addition, in experiment [4], the negative-log IC50 (pIC50) came to 4.41.
Turning to `CC[C@H](C)[C@@H]1NC(=O)[C@H](CC(C)C)NC(=O)[C@@H](Cc2ccc(O)cc2)NC(=O)CSC[C@@H](C(N)=O)NC(=O)[C@H](CO)NC(=O)[C@H](Cc2c[nH]cn2)NC(=O)[C@H](CCC(=O)O)NC(=O)[C@H](Cc2c[nH]c3ccccc23)NC(=O)[C@H](Cc2c[nH]c3ccccc23)NC(=O)[C@H]([C@@H](C)O)NC(=O)[C@H](Cc2ccc(O)cc2)NC(=O)[C@H](Cc2ccc(O)cc2)NC(=O)[C@H](C)NC(=O)[C@H](C)NC1=O`, the IC50 in experiment [1] is 15.8 µM; in experiment [3] it was 10.7 µM. Besides, the deltapIC50 in experiment [2] was -0.47; in experiment [5], -1.51; in experiment [6], -0.48. Also, the negative logarithm of the IC50 (pIC50) in experiment [4] stood at 4.22.
In the case of `CC[C@H](C)[C@@H]1NC(=O)[C@H](C)NC(=O)[C@@H](Cc2ccc(O)cc2)NC(=O)CSC[C@@H](C(N)=O)NC(=O)[C@H](CO)NC(=O)[C@H](Cc2c[nH]cn2)NC(=O)[C@H](CCC(=O)O)NC(=O)[C@H](Cc2c[nH]c3ccccc23)NC(=O)[C@H](Cc2c[nH]c3ccccc23)NC(=O)[C@H]([C@@H](C)O)NC(=O)[C@H](Cc2ccc(O)cc2)NC(=O)[C@H](Cc2ccc(O)cc2)NC(=O)[C@H](C)NC(=O)[C@H](Cc2ccc(O)cc2)NC1=O`, the IC50 in experiment [1] was 11 µM; in experiment [3], 3.09 µM. Moreover, the deltapIC50 in experiment [2] was -0.32; in experiment [5], -0.97; in experiment [6], -0.31. The pIC50 in experiment [4] came out at 4.38.
`CC[C@H](C)[C@@H]1NC(=O)[C@H](CC(C)C)NC(=O)[C@@H](Cc2ccc(O)cc2)NC(=O)CSC[C@@H](C(N)=O)NC(=O)[C@H](CO)NC(=O)[C@H](Cc2c[nH]cn2)NC(=O)[C@H](CCC(=O)O)NC(=O)[C@H](Cc2c[nH]c3ccccc23)NC(=O)[C@H](Cc2c[nH]c3ccccc23)NC(=O)[C@H]([C@@H](C)O)NC(=O)[C@H](C)NC(=O)[C@H](Cc2ccc(O)cc2)NC(=O)[C@H](C)NC(=O)[C@H](Cc2ccc(O)cc2)NC1=O`: the IC50 in experiment [1] was 15.5 µM; in experiment [3], 9.55 µM. In addition, the figures for the deltapIC50 in experiment [2], in experiment [5] and in experiment [6] were -0.46, -1.46 and -0.4, respectively. Besides, in experiment [4], the pIC50 is 4.3.
In the case of `CC[C@H](C)[C@@H]1NC(=O)[C@H](CC(C)C)NC(=O)[C@@H](Cc2ccc(O)cc2)NC(=O)CSC[C@@H](C(N)=O)NC(=O)[C@H](CO)NC(=O)[C@H](Cc2c[nH]cn2)NC(=O)[C@H](CCC(=O)O)NC(=O)[C@H](Cc2c[nH]c3ccccc23)NC(=O)[C@H](C)NC(=O)[C@H]([C@@H](C)O)NC(=O)[C@H](Cc2ccc(O)cc2)NC(=O)[C@H](Cc2ccc(O)cc2)NC(=O)[C@H](C)NC(=O)[C@H](Cc2ccc(O)cc2)NC1=O`, the IC50 in experiment [1] is 20.4 µM; in experiment [3], 6.92 µM. The results for the deltapIC50 in experiment [2], in experiment [5] and in experiment [6] were -0.59, -1.32 and -0.36, respectively. Besides, the pIC50 in experiment [4] was 4.34.
As for `CC[C@H](C)[C@@H]1NC(=O)[C@H](Cc2ccc(O)cc2)NC(=O)[C@H](Cc2ccc(O)cc2)NC(=O)[C@H](C(C)C)NC(=O)[C@@H](Cc2ccc(O)cc2)NC(=O)CSC[C@@H](C(N)=O)NC(=O)[C@H]([C@@H](C)O)NC(=O)[C@H](CCC(=O)O)NC(=O)[C@H](Cc2ccccc2)NC(=O)[C@H](C(C)C)NC(=O)[C@H](C)NC(=O)[C@H](CCCNC(=N)N)NC(=O)[C@H](CS)NC(=O)[C@H](Cc2c[nH]c3ccccc23)NC(=O)[C@H](Cc2c[nH]c3ccccc23)NC(=O)[C@@H]2CCCN2C1=O`, the IC50 was 31.6 µM in experiment [1], 44.7 µM in experiment [3] and 38.9 µM in experiment [8]. In addition, the pIC50 in experiment [7] is listed as 5.44; in experiment [4] it was below 4. In experiment [6], this compound came in with a deltapIC50 above 1.44.
Take `C[C@@H]1NC(=O)[C@H](Cc2ccccc2)NC(=O)[C@H](Cc2ccc(O)cc2)NC(=O)[C@H](Cc2ccc(O)cc2)NC(=O)[C@H](CCCNC(=N)N)NC(=O)[C@@H](Cc2ccc(O)cc2)NC(=O)CSC[C@@H](C(N)=O)NC(=O)[C@H](C)NC(=O)[C@H](Cc2c[nH]c3ccccc23)NC(=O)[C@H](Cc2c[nH]c3ccccc23)NC(=O)[C@H]([C@@H](C)O)NC(=O)[C@H](Cc2ccc(O)cc2)NC1=O`: the values for the IC50 in experiment [1], in experiment [3] and in experiment [8] were 2.75 µM, 0.468 µM and 3.63 µM, respectively. Also, the pIC50 in experiment [7] is reported as ~ 5; in experiment [4], 5.52. Further, in experiment [6], the deltapIC50 is -0.5.
As for `CC[C@H](C)[C@@H]1NC(=O)[C@H](CCC(N)=O)NC(=O)[C@H](Cc2ccc(O)cc2)NC(=O)[C@H](Cc2ccc(O)cc2)NC(=O)[C@H]([C@@H](C)O)NC(=O)[C@H](CCCCN)NC(=O)[C@H](C(C)C)NC(=O)[C@H](CCCNC(=N)N)NC(=O)[C@H](Cc2ccc(O)cc2)NC(=O)[C@@H](Cc2ccc(O)cc2)NC(=O)CSC[C@@H](C(N)=O)NC(=O)[C@H](CO)NC(=O)[C@H](CC(C)C)NC(=O)[C@H](Cc2ccc(O)cc2)NC(=O)[C@H](C(C)C)NC(=O)[C@H](Cc2ccc(O)cc2)NC(=O)[C@H]([C@@H](C)O)NC1=O`, the IC50 in experiment [1] was 2.69 µM; in experiment [3] it was 0.794 µM; in experiment [8], 4.07 µM. The pIC50 in experiment [7] worked out at 5.51; in experiment [4], 5.52. The compound further came in with a deltapIC50 in experiment [6] of -0.01.
As to `CC[C@H](C)[C@@H]1NC(=O)[C@@H](Cc2ccc(O)cc2)NC(=O)CSC[C@@H](C(N)=O)NC(=O)[C@H](CCCNC(=N)N)NC(=O)[C@H](Cc2c[nH]c3ccccc23)NC(=O)[C@H](Cc2c[nH]c3ccccc23)NC(=O)[C@H]([C@@H](C)O)NC(=O)[C@H](Cc2ccc(O)cc2)NC(=O)[C@H](Cc2ccc(O)cc2)NC(=O)[C@H](CCCNC(=N)N)NC(=O)[C@H](Cc2ccc(O)cc2)NC(=O)[C@H](C(C)C)NC1=O`, the IC50 in experiment [1] was 1.38 µM; in experiment [3], 0.269 µM; in experiment [8], 1.78 µM. Further, the values for the pIC50 in experiment [7] and in experiment [4] were 5.47 and 5.66, respectively. Moreover, in experiment [6], the deltapIC50 is -0.19.
